# This is a sample that favours compounds with a hit; in the whole collection about 1% have one here.
# Thrombin inh: inhibitors of human thrombin | AID 1046 | 220,000 tested, 0.26% active | inhibition, % at 5 µM | alpha-thrombin, Boc-VPR-AMC fluorogenic substrate cleavage | P00734;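 active = inhibition at or above 40%; inactive = inhibition below 40%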;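 also: 0% = enzyme with no compound and 100% = wells without enzyme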
#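 Test system: human alpha-thrombin protein / Dosing: one concentration per compound, 5 µM, with 0.2% DMSO / Medium: pH 7.5 Tris-saline with Tween 20 / Benchmarks: no-compound enzyme wells and no-enzyme blanks / Read-out basis: percent inhibition of thrombin substrate cleavage / Timing: reaction at room temperature / Measured by: fluorescence, ex 355 nm, em 460 nm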
# FXIa inh 1536: factor XIa (human) inhibition; P03951; purified FXIa, Boc-Glu-Ala-Arg-AMC fluorogenic substrate; inhibition, % at 5 µM; 220,000 tested, 0.14% active; AID 798;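 active = inhibition of at least 40%; inactive = inhibition below 40%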;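 also: fluorescence of freed AMC excited at 355 nm; 0% = enzyme without compound and 100% = no enzyme blank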
# FXIIa inh 1536: inhibitors of human coagulation factor XIIa. purified FXIIa, Boc-QGR-AMC fluorogenic substrate, 2 h. inhibition, % at 5 µM. 220,000 tested, 0.3% active; in the data active = inhibition above about 40%;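 also: 0% = enzyme with no compound and 100% = blank without enzyme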
# hK5 inh: kallikrein 5 (human) inhibition. AID 873. Q9Y337. inhibition, % at 5 µM. recombinant hK5, fluorogenic AMC substrate cleavage. 210,000 tested, 0.59% active;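 active = inhibition of 40% or more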;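 also: 0% = enzyme controls without compound and 100% = no-enzyme blanks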
# Target sequence (Q9Y337 67-293 limits assumed): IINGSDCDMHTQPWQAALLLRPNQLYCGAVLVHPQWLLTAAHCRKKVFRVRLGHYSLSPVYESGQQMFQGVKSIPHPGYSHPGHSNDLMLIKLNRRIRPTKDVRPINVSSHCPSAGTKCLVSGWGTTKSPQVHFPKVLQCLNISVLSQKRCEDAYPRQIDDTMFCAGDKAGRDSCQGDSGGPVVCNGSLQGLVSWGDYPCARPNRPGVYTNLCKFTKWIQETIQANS
# * marks the source's active call; other numbers are inactive results; x = no result shown.
SMILES,Thrombin inh,FXIa inh 1536,FXIIa inh 1536,hK5 inh
CSCC[C@H](NC(=O)C1=NN(c2c(F)c(F)cc(F)c2F)C(=O)CC1)c1nc2ccccc2[nH]1,0.5,0.9,10.1,3.4
O=C(CN1CCOCC1)N1CCc2ccccc2C(c2ccccc2)C1 (stereo not given),20.4,9.8,-1.7,72.8*
O=C(O)c1cccc(S(=O)(=O)Nc2ccccc2-c2ccccc2)c1,-7.6,-4.1,1.5,-6.9
CCN(CC)C(=O)CNC(=O)Cc1ccc(Cl)cc1,4.2,5.9,17.5,-7.3
O=C(CN1C(=O)c2cccc3cccc1c23)Nc1ccc2c(c1)OCO2,-0.1,-11.1,-2.4,-11.2
Cc1nc2ccccc2c(=O)n1Cc1ccco1,0.2,-6.6,7.0,-3.2
O=C(O)CCC(=O)CCC(=O)c1ccc(Cl)cc1,13.9,9.2,32.5,44.3*
CCOc1ccccc1NC(=O)C1CCCN(S(=O)(=O)c2cccc3nsnc23)C1 (stereo not given),10.7,11.3,22.7,121.2*
CCOc1ccc(-c2cc(C(=O)OC)nc3c2c(=O)n(C)c(=O)n3C)cc1,1.3,-13.8,-23.5,-14.7
O=C1c2ccccc2C(=O)N1CCc1nc2ccccc2c(=O)n1Cc1ccco1,10.6,2.5,28.6,57.1*
O=C(Cc1ccccc1)NC(NC(=S)Nc1cc(Cl)ccc1Cl)C(Cl)(Cl)Cl (stereo not given),15.8,19.9,103.2*,17.6
CC(=O)c1ccc(Nc2cc(C)nc3c(C)cc(C)cc23)cc1,10.7,26.0,30.8,44.0*
CCOC(=O)c1cc(-c2ccc(C)cc2)n(CCC(=O)N2CCN(c3ccccn3)CC2)c1C,-8.5,5.4,7.0,-20.6
O=S(=O)(/N=C(\c1ccccc1F)N1CCCCC1)c1ccccc1,0.1,8.4,7.5,-11.2
Cc1cccc(NC2SC(=O)N(c3ccccc3)C2=O)c1 (stereo not given),29.4,8.7,18.0,80.1*
O=C(NCC1COc2ccccc2O1)c1c[nH]c2ccc(S(=O)(=O)N3CCOCC3)cc2c1=O (stereo not given),1.7,13.2,19.3,-15.2
Cc1ccc(S(=O)(=O)NNC(=O)c2ccc(O)cc2)cc1,29.4,3.5,10.0,53.4*
COc1cccc(NC(=O)CSc2nnc(-c3cccc(OC(C)C)c3)n2N)c1,11.3,4.9,7.8,-13.1
CCCC(C)C(=O)Nc1ccc(F)c(Cl)c1 (stereo not given),62.3*,27.1,37.6,18.8
CS(=O)(=O)N(CC(=O)NCc1ccco1)Cc1ccc(Cl)cc1,8.1,0.4,8.9,78.3*
Cc1ccc(-c2cc(C(=O)N/N=C\c3cnn(C)c3C)c3ccccc3n2)cc1C,-13.6,-6.4,-19.6,-0.9
Cc1cccc(NC(=O)CSc2nc(N)c(NC(=O)c3cccs3)c(=O)[nH]2)c1C,3.5,5.0,10.3,-7.1
Nc1nncn1C(=O)CCCOc1ccccc1,22.6,1.1,24.3,1.9
NS(=O)(=O)c1ccc(CCNC(=O)Cc2ccccc2[N+](=O)[O-])cc1,52.4*,58.6*,59.3*,20.6
CCN(CC)c1ccc(S(=O)(=O)N(CC)CC)cc1NC(=O)c1cccnc1,1.8,2.7,11.4,5.0
SMILES,Thrombin inh,FXIa inh 1536,FXIIa inh 1536,hK5 inh
NC(=O)c1ccc(NC(=O)COC(=O)/C=C/c2ccc3c(c2)OCO3)cc1,22.5,34.4,16.3,57.2*
Cc1ccc(NC(=O)CSc2nnc(COc3ccc(C#N)cc3)n2-c2ccccc2)cc1C,22.9,7.5,7.7,45.5*
Cc1ccc(N2CC(C)Cn3c2nc2c3c(=O)n(CC(=O)OCc3ccccc3)c(=O)n2C)cc1C (stereo not given),15.1,5.8,24.8,44.0*
Cc1ccccc1-n1cc(-c2ccc(Br)cc2)nc1SCC(N)=O,19.3,28.5,15.9,46.1*
Cc1cccc(C)c1N(Cc1ccccc1F)S(C)(=O)=O,-2.4,1.0,10.4,x
CSCCC(NC(=O)c1cncc(Br)c1)C(=O)O (stereo not given),8.6,-3.1,15.7,52.4*
CCOc1ccc(C2CC(=O)N(Nc3ccc([N+](=O)[O-])cc3[N+](=O)[O-])C2=O)cc1 (stereo not given),45.4*,15.0,18.3,21.1
CCOC(=O)Cc1csc(NC(=O)CC(C)(C)CC(=O)O)n1,10.3,59.1*,25.4,50.0*
COc1cc([N+](=O)[O-])ccc1NC(=O)NCc1ccco1,-10.3,-2.9,1.5,x
O=C(COC(=O)Cc1ccccc1F)Nc1cc(S(=O)(=O)N2CCOCC2)ccc1N1CCCC1,-10.5,4.9,15.2,-9.2
Cn1c(=N)n(CC(=O)c2cccs2)c2ccccc21,14.4,-2.7,16.1,45.0*
O=C(Nc1ccc(Cl)cc1)OCc1cn(-c2ccc(Cl)cc2)nn1,-0.7,-1.1,-3.9,3.3
Cc1ccc(NC(=O)CSc2nnc([C@H](C)NC(=O)OC(C)(C)C)o2)c(C)c1,5.5,20.6,107.4*,24.0
O=C(C[n+]1cccc(CNC(=O)c2ccc(OC(F)F)cc2)c1)Nc1cc(C(F)(F)F)ccc1Cl,36.0,10.2,23.9,61.3*
COc1ccccc1-n1cc(C(=O)NCC(=O)N2CCN(c3ccccc3)CC2)c2ccccc2c1=O,-0.6,0.4,8.1,-1.6
NC(=O)C1(N2CCCCC2)CCN(Cc2ccc(F)cc2)CC1,23.2,-0.3,11.2,48.7*
COC(=O)c1cccc(NC(=O)Nc2ccc(Cl)cc2Cl)c1,40.0,21.3,19.8,41.9*
Nc1nc(SCC(=O)Nc2ccc(OCc3ccccc3)cc2)n[nH]1,-1.6,23.2,38.6,44.2*
N#CCc1nn(-c2ccccc2)c2ncnc(N)c12,-2.6,3.9,4.4,-0.1
CC1(C)CN(c2ccccc2)N(C(=O)c2ccc(F)cc2)C1=O,73.6*,15.3,24.7,64.3*
N#Cc1c2c(c(Nc3ccc(O)cc3)n3c1nc1ccccc13)CCC2,35.3,-0.4,11.8,44.2*
CCN(CC)CCCNCC(=O)Nc1ccc(OC)c(Cl)c1,10.9,39.9,37.1,41.5*
COc1ccc(/C=C/C(=O)N2CCN(S(=O)(=O)c3ccccc3)CC2)cc1OC,24.8,34.2,21.6,48.2*
Cc1cccc(NC(=O)CC2SC(=O)N(c3ccccc3)C2=O)c1 (stereo not given),0.7,-2.5,6.5,7.0
CCCNC(=O)NC1CCCc2ccccc21 (stereo not given),2.7,-1.0,11.6,3.7
SMILES,Thrombin inh,FXIa inh 1536,FXIIa inh 1536,hK5 inh
CCN(CC)c1ccc(/C=C(\C#N)C(=O)NCc2ccco2)cc1,12.7,5.3,17.9,64.5*
CSCCC(NC(=O)c1ccc(Br)cc1)C(=O)O (stereo not given),-6.8,-2.2,4.7,-4.2
COc1ccc(OC)c(C2=NOC(C(=O)NCc3cccs3)C2)c1 (stereo not given),-7.8,-0.5,9.8,-0.8
Nc1nncn1C(=O)CCc1ccccc1,55.8*,0.2,9.1,-1.1
O=C(Oc1ccccc1)c1cccnc1Oc1ccccc1,2.6,-3.0,1.1,-4.0
COC(=O)c1c(SCC(=O)Nc2ccc(C)cc2)nc(=O)[nH]c1C,33.6,28.7,25.8,73.8*
Cc1ccccc1C(=O)NC1CCSC1=O (stereo not given),11.2,50.1*,23.2,16.8
COc1cc(C2C3C(=O)N(Cc4ccccc4)C(=O)C3ON2c2ccccc2)cc(OC)c1OC (stereo not given),4.6,-2.1,10.7,-10.3
COc1ccc(-n2ncc3c(NCc4ccccn4)ncnc32)cc1,3.1,24.9,44.5*,-8.6
CCn1c(SCC(=O)Nc2nccs2)nnc1-c1ccccc1,3.7,5.9,5.8,40.7*
CN(C)S(=O)(=O)c1ccc(C(=O)Oc2cc(=O)[nH]c3ccccc23)cc1,40.3*,10.5,27.0,11.6

# From PubChem BioAssay
